Measurements from ChEMBL document CHEMBL4007470, “Discovery of a 2'-fluoro-2'-C-methyl C-nucleotide HCV polymerase inhibitor and a phosphoramidate prodrug with favorable properties” (Bioorg Med Chem Lett, 2017).
Values after ≈ are worked out from the molar mass of the structure shown.

How the values were obtained:
[1] = Prodrug activation in human HuH7 cells infected with HCV genotype 1b assessed as ((2R,3R,4R,5S)-5-(4-aminoimidazo[1,2-f][1,2,4]triazin-7-yl)-4-fluoro-3-hydroxy-4-methyltetrahydrofuran-2-yl)methyl tetrahydrogen triphosphate level per million cells at 10 uM after 24 hrs by LC-MS/MS analysis; format: cell-based; details: huh-7, 24 h
Outline: (§1)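 HCV genotype 1b replicon Huh-7 cells (DMEM with glutaMAX, 10% heat-inactivated FBS, penicillin-streptomycin, G418) grown to confluency (0.88×10^6 cells/well), exposed continuously to prodrug at 10 μM for up to 24 h; washed in ice-cold saline, extracted into 70% methanol overnight, dried, resuspended in 1 mM ammonium phosphate pH 8.5; triphosphate quantified by LC-MS/MS; LLOQ 0.137 pmol/million cells; duplicate wells, single experiment.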

[2] = Half life in human plasma at 2 uM by LC-MS/MS analysis; format: ADME, cell-free
Outline: (§2)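 Compound at 2 μM incubated in plasma at 37 °C for up to 4 h. Aliquots quenched with 9 volumes of acetonitrile containing internal standard, then centrifuged. Supernatant analysed by LC-MS/MS.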

[3] = Hepatic extraction in hamster liver S9 fractions at 2 uM by LC-MS/MS analysis; format: ADME; details: cricetinae, liver S9 fractions; read-out: ERH
Outline: (§3)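 Compound at 2 μM incubated with S9 fractions at 37 °C for 90 min with NADPH and UDPGA. Quenched with aqueous acetonitrile/methanol containing internal standard and analysed by LC-MS/MS. Half-life from an exponential fit assuming first-order kinetics. Hepatic extraction predicted from half-life using the well-stirred model.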

Huh-7 = test: Cytotoxicity against human HuH7 cells; format: cell-based
[4] = Half life in hamster intestinal S9 fractions at 2 uM by LC-MS/MS analysis; format: ADME, Intestine; details: cricetinae; for half-life at 2 µM: intestinal S9 fractions
[5] = Half life in hamster plasma at 2 uM by LC-MS/MS analysis; format: ADME, cell-free; details: cricetinae; outline: as §2
[6] = Half life in human intestinal S9 fractions at 2 uM by LC-MS/MS analysis; format: ADME, Intestine; outline: as §3
[7] = Prodrug activation in human HuH7 cells infected with HCV genotype 1b assessed as ((2R,3R,4R,5S)-5-(4-aminoimidazo[1,2-f][1,2,4]triazin-7-yl)-4-fluoro-3-hydroxy-4-methyltetrahydrofuran-2-yl)methyl tetrahydrogen triphosphate level per million cells at 10 uM after 6 hrs by LC-MS/MS analysis; format: cell-based; details: huh-7, 6 h; outline: as §1
Hepatitis C virus [8] = test: Antiviral activity against HCV genotype 4a infected in human HuH7 cells by luciferase reporter gene assay; format: functional, cell-based, Hepacivirus hominis; details: Hepatitis C virus, genotype 4a, Huh-7
[9] = Hepatic extraction in human liver S9 fractions at 2 uM by LC-MS/MS analysis; format: ADME; details: liver S9 fractions, read-out: ERH; outline: as §3
[10] = Prodrug activation in human HuH7 cells infected with HCV genotype 1b assessed as ((2R,3R,4R,5S)-5-(4-aminoimidazo[1,2-f][1,2,4]triazin-7-yl)-4-fluoro-3-hydroxy-4-methyltetrahydrofuran-2-yl)methyl tetrahydrogen triphosphate level per million cells at 10 uM after 2 hrs by LC-MS/MS analysis; format: cell-based; details: huh-7, 2 h; outline: as §1
Hepatitis C virus [11] = test: Antiviral activity against HCV genotype 1b infected in human HuH7 cells by luciferase reporter gene assay; format: functional, cell-based, Hepacivirus hominis
Outline: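 Luciferase-reporter genotype 1b subgenomic replicon in Huh-7 cells; EC50 is concentration giving 50% inhibition. Values are averages of at least three repeats.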

Hepatitis C virus [12] = test: Antiviral activity against HCV genotype 1a infected in human HuH7 cells by luciferase reporter gene assay; format: functional, cell-based, Hepacivirus hominis, subtype 1a
[13] = tested on: RNA-directed RNA polymerase (Hepacivirus hominis), O39930 [UNDEFINED MUTATION]; test: Inhibition of HCV genotype 1b wild-type NS5B RNA dependent RNA polymerase S282T mutant relative to control; details: Hepatitis C virus subtype 1b
[14] = Inhibition of HCV genotype 1b wild-type NS5B RNA dependent RNA polymerase; parameters: species or system Hepatitis C virus subtype 1b
Plasma = test: Stability in rat plasma at 2 uM up to 4 hrs by LC-MS/MS analysis; format: ADME, cell-free; outline: as §2
[15] = Fraction absorbed in Beagle dog at 5 mg/kg, po; format: ADME, organism-based, Canis lupus familiaris; details: in vivo, read-out: Fabs
Outline: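 Male beagle dogs dosed orally at 5 mg/kg. Fraction absorbed determined by portal vein sampling.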

[16] = Permeability of the compound from basolateral to apical side in human Caco2 cells at 10 uM; format: ADME, cell-based, Caco-2; details: Caco-2, read-out: permeability
Outline: (§4)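 Caco-2 permeability at 10 μM compound, measured in apical-to-basolateral and basolateral-to-apical directions.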

[17] = Permeability of the compound from apical to basolateral side in human Caco2 cells at 10 uM; format: ADME, cell-based, Caco-2; details: Caco-2, read-out: permeability; outline: as §4
[18] = Prodrug activation in Syrian golden hamster liver assessed as triphosphate metabolite formation at 5 mg equivalents/kg, po after 1 hr by LC-MS/MS analysis; format: ADME, organism-based, Mesocricetus auratus; details: in vivo
Outline: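 Golden Syrian hamsters (groups of 12) dosed orally at 5 mg-eq/kg in EtOH/PEG400/water buffered with 50 mM pH 4 citrate. Livers harvested under isoflurane at 1 h and extracted in cold KOH/EDTA/70% MeOH with Cl-ATP. Triphosphate measured by LC/MS/MS, with endogenous ATP checked for sample stability.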

[19] = Solubility of the compound in pH 7.4 solution; format: physicochemical
Outline: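 Solubility measured at pH 7.4 using amorphous material.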

[20] = Hepatitis C virus, genotype 1b, Huh-7
[21] = Hepatitis C virus, subtype 1a, Huh-7

Row | half-life at 2 µM [2] [h] | hepatic extraction ratio at 2 µM [3] | half-life at 2 µM [4] [h] | half-life at 2 µM [5] [h] | half-life at 2 µM [6] [h] | EC50 (Hepatitis C virus [8]) [nM] | hepatic extraction ratio at 2 µM [9] | EC50 (Hepatitis C virus [12]; [21]) [nM] | Stability (Plasma) | Papp B→A at 10 µM [16] [×10⁻⁶ cm/s] | Papp A→B at 10 µM [17] [×10⁻⁶ cm/s] | liver triphosphate concentration [18] [µM] | solubility [19] [µg/mL] | Structure (SMILES) | EC50 (Hepatitis C virus [11]; [20]) [nM] | also measured
1 | > 13.2 | 0.97 | 0.183 | > 13.2 | 9.83 | 110 | 0.65 | 510 | Unstable | 16.6 | 0.94 | 0.34 | 642 (≈ 1160 µM) | CC(C)OC(=O)[C@H](C)N[P@](=O)(OC[C@H]1O[C@@H](c2cnc3c(N)ncnn23)[C@](C)(F)[C@@H]1O)Oc1ccccc1 | 670 | 
2 |  |  |  |  |  |  |  |  | Unstable | 8.9 | 0.2 | 0.53 | 306 (≈ 614 µM) | CC(C)OC(=O)[C@H](C)N[P@@](=O)(O)OC[C@H]1O[C@@](C#N)(c2ccc3c(N)ncnn23)[C@](C)(O)[C@@H]1O |  | Fa [15]: 10%
3 | 2.58 | 0.86 | 1.77 | 2.07 | > 13.2 | 1100 | 0.65 | 5000 | Unstable | 17.6 | 4.2 | 1.29 | 657 (≈ 1160 µM) | CC(C)OC(=O)C(C)(C)NP(=O)(OC[C@H]1O[C@@H](c2ccc3c(N)ncnn23)[C@](C)(F)[C@@H]1O)Oc1ccccc1 (stereo partly drawn) | 41800 | 

Further lines, the molecule ahead of its results:

Row | Structure (SMILES) | half-life at 2 µM [2] [h] | hepatic extraction ratio at 2 µM [3] | half-life at 2 µM [4] [h] | half-life at 2 µM [5] [h] | half-life at 2 µM [6] [h] | EC50 (Hepatitis C virus [8]) [nM] | hepatic extraction ratio at 2 µM [9] | EC50 (Hepatitis C virus [12]; [21]) [nM] | Stability (Plasma) | Papp B→A at 10 µM [16] [×10⁻⁶ cm/s] | Papp A→B at 10 µM [17] [×10⁻⁶ cm/s] | liver triphosphate concentration [18] [µM] | solubility [19] [µg/mL] | EC50 (Hepatitis C virus [11]; [20]) [nM] | also measured
4 | CCOC(=O)[C@H](C)NP(=O)(OC[C@H]1O[C@@H](c2cnc3c(N)ncnn23)[C@](C)(F)[C@@H]1O)Oc1ccccc1 (stereo partly drawn) | 7.57 | 0.76 | 0.4 | > 13.2 | 2.23 | 100 | 0.83 | 370 |  |  |  |  |  | 580 to 590 | Drug metabolism [1]: 20.5 pmol; Activity (Huh-7): Non-Toxic; Drug metabolism [7]: 13 pmol; Drug metabolism [10]: 2.4 pmol
5 | C[C@@]1(O)[C@H](O)[C@@H](COP(=O)(O)OP(=O)(O)OP(=O)(O)O)O[C@H]1c1ccc2c(N)ncnn12 |  |  |  |  |  |  |  |  |  |  |  |  |  | > 89000 | fold change (FC) [13]: > 30; IC50 [14]: 290 nM
6 | CC(C)OC(=O)C1(NP(=O)(OC[C@H]2O[C@@H](c3cnc4c(N)ncnn34)[C@](C)(F)[C@@H]2O)Oc2ccccc2)CCC1 (stereo in doubt; 37) | 8.9 | 0.93 |  |  | > 13.2 | 380 | 0.79 |  | Unstable | 9.7 | 2.4 | 1.89 | 538 (≈ 930 µM) |  | Fa [15]: > 70%; t1/2 ([4]; s9, 2 µM, 2 µM): 0.8 h; t1/2 ([5]; 2 µM): > 13.2 h; EC50 (Hepatitis C virus [11]): 18800 nM; EC50 (Hepatitis C virus [12]): 2300 nM
7 | C[C@@]1(F)[C@H](O)[C@@H](COP(=O)(O)OP(=O)(O)OP(=O)(O)O)O[C@@]1(C#N)c1ccc2c(N)ncnn12 [GS-441326] |  |  |  |  |  |  |  |  |  |  |  |  |  | > 89000 | fold change (FC) [13]: 6; IC50 [14]: 420 nM
